From PubChem
Compounds with a hit are over-represented: about 2% of the library has one in this group of screens.
DENV2 CPE – DENV2-induced cell death inhibition; DENV2-infected cells, cytopathic effect rescue, plate reader; CPE inhibition, % at 9.99 µM; actives 1.7% (n = 350,000); in the data active = CPE inhibition above about 20%, passing the limit was not always enough; inconclusive = no clear call, values can overlap the other calls; tested in BHK-21 cells
CaV13 ICDI inh – Primary screen for inhibitors of IQ motif and Ca2+-dependent inactivation inhibitor domain binding in CACNA1D, Förster resonance energy transfer in living cells, …; HEK cells, CFP/YFP FRET ICDI-IQ, plate reader, 10 min; percent FRET-ratio fall versus neutral wells; inhibition, % at 12.3 µM; AID 743397; actives 0.098% (n = 340,000);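 active = mean replicate inhibition of at least 30% and at least 1% of replicates passing that level; inconclusive = only one of the two criteria is met; inactive = neither criterion is met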
Xi reactivation – activators of X-chromosome reactivation in mouse fibroblasts; XiGFP mouse fibroblasts, % GFP-positive cells imaging, 3 d; cells co-treated with 5-aza-dC sensitizer; scaled so ellipticine positive control = 100%; activation, % at 7.58 µM; AID 743238; actives 0.055% (n = 360,000);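 active = mean normalized replicate activation at least 10% and every replicate at or above 10%; inconclusive = only one of the two criteria met; inactive = mean below 10% and not all replicates reach 10%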
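Assay system – SV40-immortalized XiGFP fibroblast cells, line 68-5-11 · Buffer or medium – DMEM supplemented with 5-aza-dC as sensitizing agent · Dosing – one concentration, pinned · Benchmarks – positive control ellipticine, 6 µM final · Times – 3 days compound exposure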
Casp6 inh – inhibitors of human caspase-6; actives 0.53% (n = 350,000); purified caspase-6, Z-VEID-R110 cleavage fluorescence; P55212; AID 686996; inhibition, % at 12.5 µM;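 active = mean inhibition across replicates at least about 35%, with every replicate also reaching that limit, limit read from the data; inconclusive = only one of the two criteria met; inactive = neither criterion met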
Target sequence (P55212 24-179 limits assumed): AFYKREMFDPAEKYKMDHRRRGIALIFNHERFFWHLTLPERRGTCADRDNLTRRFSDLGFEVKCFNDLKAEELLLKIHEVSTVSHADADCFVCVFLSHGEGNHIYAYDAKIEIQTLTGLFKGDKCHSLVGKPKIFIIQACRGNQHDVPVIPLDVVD
Target sequence (P55212 194-293 limits assumed): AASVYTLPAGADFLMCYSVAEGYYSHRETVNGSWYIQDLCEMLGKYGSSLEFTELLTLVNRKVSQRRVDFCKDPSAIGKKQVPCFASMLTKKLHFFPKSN
FN deposit inh – fibronectin deposition inhibition. AH1F fibroblasts, Alexa488-fibronectin deposition fluorescence, overnight. inhibition, % at 12.6 µM. actives 0.086% (n = 350,000). AID 743247;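 active = mean inhibition across replicates of 30% or more, regardless of how many single replicates reach that level; inconclusive = mean under 30% yet at least half of replicates reach 30%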
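Schedule: 1 h cell adhesion before compound, then overnight fibronectin incubation; test system: AH1F fibroblast monolayer depositing Alexa488-labelled fibronectin into matrix; quantity: 10000 AH1F cells per well; probe or stimulus: fluorescent fibronectin at 24 nM final; signal: fluorescence, ex 485 nm, em 525 nm; evaluation: percent inhibition as loss of matrix-bound fibronectin fluorescence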
Large screens that a line does not name were inactive; ! = a repeat was not active.

O=C(Cn1ccc(NC(=O)OCc2ccccc2)nc1=O)NCCCN1CCCC1=O	DENV2 CPE 113.6
C[C@@H]1CN([C@@H](C)CO)C(=O)c2cc(NC(=O)C3CC3)ccc2O[C@@H]1CN(C)Cc1ccc(Oc2ccccc2)cc1	DENV2 CPE 79 (no result: CaV13 ICDI inh, FN deposit inh)
CCCC(=O)Nc1ccc2c(c1)C(=O)N(C)[C@H]1CC[C@@H](CC(=O)O)O[C@@H]1CO2	none (no result: CaV13 ICDI inh)
COCC(=O)N1CCCCN2[C@H](CO)[C@H](c3ccc(-c4ccc(C)cc4)cc3)[C@@H]2C1	DENV2 CPE inconclusive (no result: CaV13 ICDI inh, FN deposit inh)
C[C@@H]1CN([C@@H](C)CO)C(=O)c2cc(NC(=O)Nc3ccc(F)cc3)ccc2O[C@H]1CN(C)Cc1ccncc1	none (no result: CaV13 ICDI inh, FN deposit inh)
CCCCn1c(NS(=O)(=O)c2ccccc2)c(S(=O)(=O)c2ccc(C)cc2)c2nc3ccccc3nc21	Casp6 inh 98
C[C@H](CO)N1C[C@H](C)[C@@H](CN(C)S(=O)(=O)c2cn(C)cn2)Oc2c(NS(=O)(=O)c3ccccc3)cccc2C1=O	DENV2 CPE 23!
Cc1noc(C)c1S(=O)(=O)N(C)C[C@@H]1Oc2ccc(NC(=O)CCCCCC(=O)Nc3ccccc3N)cc2CC(=O)N([C@@H](C)CO)C[C@@H]1C	DENV2 CPE 29.1 (no result: CaV13 ICDI inh)
COc1ccc(NC(=O)N(C)C[C@@H]2Oc3ccc(NS(=O)(=O)c4cn(C)cn4)cc3C(=O)N([C@@H](C)CO)C[C@@H]2C)cc1	none (no result: CaV13 ICDI inh, FN deposit inh)
O=C(C[C@H]1CC[C@H](NC(=O)Nc2cccc(F)c2)[C@H](CO)O1)NCC1CCCCC1	none (no result: CaV13 ICDI inh)
O=C(CCCc1ccccc1)Nc1cccc([N+](=O)[O-])c1	DENV2 CPE 40
O=C(N/N=C/c1ccc([N+](=O)[O-])o1)c1ccccc1NS(=O)(=O)c1cccs1	Casp6 inh 39.6
C[C@@H]1CN([C@@H](C)CO)C(=O)c2cccc(NS(=O)(=O)c3ccccc3)c2O[C@@H]1CN(C)CC1CCCCC1	DENV2 CPE 24 (no result: CaV13 ICDI inh, FN deposit inh)
O=C(NC1CCCCC1)N1CC2(C1)[C@H](c1ccccc1)[C@H](CO)N2CC1CCCC1	none (no result: CaV13 ICDI inh)
O=C1[C@H](Cc2ccccc2)NCC=CC[C@H](c2ccc(Cl)cc2)N1Cc1ccccc1	DENV2 CPE 24.8
COc1ccc2c3c([nH]c2c1)[C@@H](CO)N(C(=O)c1ccccn1)CC31CN(S(C)(=O)=O)C1	none (no result: CaV13 ICDI inh, FN deposit inh)
CNC[C@@H]1OCCCC[C@H](C)Oc2ccc(NS(=O)(=O)c3ccc(C)cc3)cc2C(=O)N([C@H](C)CO)C[C@H]1C	none (no result: CaV13 ICDI inh)
C=C(C(=O)O)C(CCCCCC)C(=O)O (stereo not drawn)	DENV2 CPE 89.9 (no result: CaV13 ICDI inh, Xi reactivation, FN deposit inh)
COc1ccc(COC(=O)C2=C(C)NC(=O)NC2c2ccccc2)cc1 (stereo not drawn)	none
C[C@H](CO)N1C[C@H](C)[C@@H](CN(C)C(=O)C2CC2)Oc2ncc(C#CC3CCCC3)cc2C1=O	DENV2 CPE 25 (no result: CaV13 ICDI inh)
COc1cccc(NC(=O)N(C)C[C@H]2OCc3cn(nn3)CCCC(=O)N([C@H](C)CO)C[C@H]2C)c1	none (no result: DENV2 CPE, CaV13 ICDI inh, Casp6 inh)
CC(=O)N(C)C[C@@H]1Oc2ccc(NS(C)(=O)=O)cc2CC(=O)N(C)C[C@H]1C	none (no result: DENV2 CPE, CaV13 ICDI inh, Casp6 inh)
CCOc1ccc(NC(=O)CCS(=O)(=O)c2ccc(Br)cc2)cc1	Casp6 inh 65.6
CC(=O)NC[C@H]1[C@H](c2ccc(-c3ccccc3F)cc2)[C@@H](CO)N1C(=O)C1CC1	DENV2 CPE 81 (no result: CaV13 ICDI inh)
COc1ccc2c3c(n(C)c2c1)[C@@H](CO)NCC31CCN(S(=O)(=O)c2ccc(C)cc2)CC1	none (no result: CaV13 ICDI inh, Casp6 inh, FN deposit inh)
Cc1ccc(S(=O)(=O)N[C@H](C(=O)N2CCC(C(=O)N[C@@H](CC(=O)O)C(=O)O)CC2)C(C)C)cc1	none (no result: CaV13 ICDI inh, Xi reactivation, FN deposit inh)
C/C=C/c1ccc([C@@H]2[C@@H](CNC(C)=O)N(C(=O)Cc3cccnc3)[C@H]2CO)cc1	none (no result: CaV13 ICDI inh, Casp6 inh)
O=C(C1=C(O)C(=O)N(c2nc3ccc(Cl)cc3s2)C1c1ccco1)c1ccco1 (stereo not drawn)	Casp6 inh 88
Cc1ccc(Cl)c2c(N=Nc3ccccc3)c(O)[nH]c12	Xi reactivation 26.7
C[C@H]1CN([C@@H](C)CO)C(=O)c2cc(NC(=O)Nc3ccc4c(c3)OCO4)ccc2O[C@H]1CN(C)S(C)(=O)=O	none (no result: CaV13 ICDI inh, FN deposit inh)
Cc1nn(-c2ccccc2)c2c1P(=O)(O)/C(=C1\N(C)c3ccccc3C1(C)C)C=N2	Casp6 inh 39.7 (no result: Xi reactivation, FN deposit inh)
OC[C@H]1[C@H]2c3ccccc3NC[C@H]2N1CC1CCOCC1	DENV2 CPE 21 (no result: CaV13 ICDI inh)
O=C1/C(=C\c2ccco2)SC(=S)N1c1ccc(O)cc1	Casp6 inh 37.7
Cc1noc(C)c1NC(=O)N(C)C[C@H]1Oc2c(NC(=O)C3CC3)cccc2C(=O)N([C@H](C)CO)C[C@H]1C	DENV2 CPE 24 (no result: CaV13 ICDI inh, FN deposit inh)
O=C(NCc1nc2ccccc2[nH]1)C1=C[C@@H](c2csc3ccccc23)C[C@@H](OCCCCO)O1	none
COc1cccc(NC(=O)N[C@H]2CC[C@@H](CC(=O)N3CCOCC3)O[C@@H]2CO)c1	none (no result: CaV13 ICDI inh, FN deposit inh)
O=C(C[C@H]1CC[C@H](NS(=O)(=O)c2ccc(F)cc2)[C@H](CO)O1)NCc1ccncn1	DENV2 CPE 23 (no result: CaV13 ICDI inh, FN deposit inh)
O=C(Nc1ccccc1)N1CCCCN2[C@@H](CO)[C@@H](c3ccc(Br)cc3)[C@@H]2C1	DENV2 CPE 33 (no result: CaV13 ICDI inh, FN deposit inh)
Cn1c(N)c(C(=O)N/N=C/c2ccccc2)sc1=S	none
C[C@@H]1CN([C@@H](C)CO)C(=O)c2cc(NC(=O)NC3CCCCC3)ccc2O[C@H]1CN(C)C(=O)NC1CCCCC1	DENV2 CPE inconclusive (no result: CaV13 ICDI inh, Casp6 inh, FN deposit inh)
C[C@@H]1CN([C@@H](C)CO)C(=O)c2cc(C#CC3CCCC3)cnc2O[C@@H]1CN(C)C(=O)C1CCC1	none (no result: CaV13 ICDI inh, FN deposit inh)
C[C@@H]1CCCCO[C@@H](CN(C)S(=O)(=O)c2ccc(F)cc2)[C@@H](C)CN([C@@H](C)CO)C(=O)c2cc(NC(=O)Nc3cccc4ccccc34)ccc2O1	none (no result: CaV13 ICDI inh)
COc1ccc(NC(=O)Nc2ccc3c(c2)CC(=O)N([C@@H](C)CO)C[C@@H](C)[C@@H](CN(C)C(=O)Nc2ccccc2)O3)cc1	none (no result: CaV13 ICDI inh, FN deposit inh)
Cc1ccc(S(=O)(=O)N(C)C[C@H]2Oc3ccc(NC(=O)c4ccncc4)cc3CC(=O)N([C@H](C)CO)C[C@@H]2C)cc1	none (no result: CaV13 ICDI inh, FN deposit inh)
COc1ccc(C(CC(=O)N2CCCCC2)c2c(OC)cc(OC)c3c(-c4ccccc4)cc(=O)oc23)cc1 (stereo not drawn)	DENV2 CPE 71 (no result: Casp6 inh)
O=S(=O)(c1ccccc1F)N1CCCCN2[C@@H](CO)[C@@H](c3ccc(-c4ccncc4)cc3)[C@@H]2C1	none (no result: CaV13 ICDI inh, FN deposit inh)
CC1CC(C)CN(C(=O)Cn2c(-c3nonc3N)nc3ccccc32)C1 (stereo not drawn)	none (no result: DENV2 CPE, Xi reactivation, Casp6 inh)
C[C@@H]1CCCCO[C@H](CN(C)C(=O)Nc2ccc(C(F)(F)F)cc2)[C@@H](C)CN([C@@H](C)CO)C(=O)c2cc(NC(=O)C3CCCCC3)ccc2O1	DENV2 CPE 21.8 (no result: CaV13 ICDI inh, FN deposit inh)
CCOC(=O)C1=CN2CCC[C@H]2CC1=O	DENV2 CPE 63.1
